This is a sample that favours compounds with a hit; in the whole collection about 1.4% have one here.
CAL PDZ FP-1 = untagged CAL PDZ binding inhibitors, primary screen, biochemical, fluorescence polarization, HTS. purified CAL PDZ, TMR-peptide fluorescence polarization, 1 h. inhibition, % at 24.9 µM. 300,000 tested, 0.92% active. AID 602252, 2012;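 active means mean inhibition of at least 30% with at least half of replicates also reaching 30%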;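 further: 0% = DMSO neutral control and 100% = excess unlabeled competitor peptide PRC23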
Dyrk1A ADPGlo = rat Dyrk1A kinase inhibitors, primary screen, biochemical, single point, plate reader | AID 504441, 2011 | inhibition, % at 12.5 µM | 310,000 tested, 0.43% active | Dual specificity tyrosine-phosphorylation-regulated kinase 1A (Rattus norvegicus), Q63470 | ADP-Glo luminescence, NFATc1 peptide; in the data active means inhibition above about 50%;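 further: plate controls were vehicle with enzyme for no effect and no enzyme for full effect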
CDK5 inh = inhibitors of human CDK5/p35 kinase, primary screen, biochemical, single concentration; Cyclin-dependent kinase 5 (Homo sapiens) + Cyclin-dependent kinase 5 activator 1 (Homo …; Recombinant CDK5/p35, ADP-Glo luminescence, 60 min; inhibition, % at 10 µM; 330,000 tested, 0.01% active; AID 488839, 2010;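 active means highest replicate inhibition of at least 50% and at least 75% of replicates reaching 50%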;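 further: plate controls were DMSO neutral control for no effect and GW8510 at 10 µM for full effect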
Target sequence (Q00535 whole entry, looked up): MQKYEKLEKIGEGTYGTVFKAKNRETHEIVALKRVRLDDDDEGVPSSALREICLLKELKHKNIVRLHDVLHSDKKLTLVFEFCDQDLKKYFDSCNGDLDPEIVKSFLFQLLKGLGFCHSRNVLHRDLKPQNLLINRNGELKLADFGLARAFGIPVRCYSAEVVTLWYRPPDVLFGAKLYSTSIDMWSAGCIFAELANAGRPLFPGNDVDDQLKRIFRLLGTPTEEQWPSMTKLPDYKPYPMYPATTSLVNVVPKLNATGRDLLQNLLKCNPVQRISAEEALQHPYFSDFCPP
Target sequence (Q15078 whole entry, looked up): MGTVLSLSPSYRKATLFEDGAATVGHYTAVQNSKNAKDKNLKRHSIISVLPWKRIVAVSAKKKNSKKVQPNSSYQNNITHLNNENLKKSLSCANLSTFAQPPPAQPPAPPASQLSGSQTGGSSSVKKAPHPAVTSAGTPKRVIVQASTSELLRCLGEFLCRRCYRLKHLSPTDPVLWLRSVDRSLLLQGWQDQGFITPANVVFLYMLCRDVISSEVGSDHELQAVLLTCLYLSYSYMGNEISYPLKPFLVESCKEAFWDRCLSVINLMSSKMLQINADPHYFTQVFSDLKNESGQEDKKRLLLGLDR
CAL PDZ FP-2 = CAL PDZ peptide-binding inhibitors, primary screen, biochemical, fluorescence polarization, Cer-tagged CAL PDZ, HTS | 330,000 tested, 0.02% active | Golgi-associated PDZ and coiled-coil motif-containing protein (Homo sapiens), Q9HD26 | purified CAL PDZ, TMR-peptide fluorescence polarization, 1 h | inhibition, % at 20 µM | AID 504414, 2011;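 active means highest replicate inhibition of at least 40%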;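 further: plate controls were DMSO neutral control wells for no effect and unlabeled competitor peptide control wells for full effect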
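Assay system – tagged CAL PDZ protein CerCALP, purified · Timing – 1 h at RT · Compound – single point, 20 µM · Measured by – fluorescence polarization from S- and P-plane intensities, G-factor corrected · Evaluation – inhibition from polarization loss · Probe or stimulus – TMR reporter peptide T*-PRC34 · Buffer or medium – pH 7.4 phosphate-saline buffer, reducing agent, detergent, IgG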
PvdQ acylase = P. aeruginosa PvdQ acylase inhibitors, primary screen, biochemical, fluorescence, plate reader and imaging, single point; purified PvdQ acylase; 340,000 tested, 0.063% active; PvdQ acylase [Pseudomonas aeruginosa LESB58]; inhibition, % at 10 µM; in the data active means inhibition above about 30%, passing the limit was not always enough;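 further: 0% = vehicle neutral wells and 100% = reference inhibitor wells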
TbMetRS inhib = T. brucei MetRS inhibitors, primary screen, biochemical, luminescence; methionyl-tRNA synthetase (Trypanosoma brucei brucei); purified T. brucei MetRS, ATP depletion, Kinase-Glo luminescence; inhibition, % at 11.9 µM; 360,000 tested, 0.4% active; AID 624268, 2012;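 active means inhibition above a per-plate cutoff of the control wells' mean inhibition plus 3 SD, cut at about 5.5% in these data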;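 further: 0% = DMSO wells median and 100% = median of wells with control inhibitor compound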
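System: purified T. brucei MetRS enzyme / Detection: Kinase-Glo luciferase luminescence reporting remaining unconsumed ATP / Medium: HEPES buffer with MgCl2, KCl, DTT, spermine, BSA, pyrophosphatase / Replication: singlicate, one well per compound / Evaluation: percent inhibition relative to median high and low control wells / Schedule: 2 h aminoacylation at 25 °C after 15 min preincubation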
Tb MetRS conf = T. brucei MetRS inhibitors, confirmation, biochemical, luminescence; shares compounds with TbMetRS inhib; T. brucei MetRS enzyme, luminescence (ATP depletion); inhibition, % at 11.9 µM; 1,400 tested, 93% active; in the data active means inhibition above about 7%
Jurkat tox = Jurkat T cell cytotoxicity, cytotoxicity control for T. brucei MetRS inhibitor project, luminescence, high throughput; shares compounds with TbMetRS inhib; Jurkat cells viability, ATP luminescence; inhibition, % at 8.3 µM; 1,400 tested, 12% active; AID 624413, 2012; in the data active means inhibition above about 15%;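 further: 0% = vehicle and 100% = reference inhibitor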
TbMetRS FP orth = T. brucei MetRS inhibitors, orthogonal assay for T. brucei MetRS inhibitor project, biochemical, fluorescence polarization | shares compounds with TbMetRS inhib | purified T. brucei MetRS | inhibition, % at 11.9 µM | 1,400 tested, 44% active | AID 651607, 2012; in the data active means inhibition above about 17%;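 further: 0% = vehicle wells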
Active calls of the source: *; · = no result given.

SMILES | CAL PDZ FP-1 | Dyrk1A ADPGlo | CDK5 inh | CAL PDZ FP-2 | PvdQ acylase | TbMetRS inhib | Tb MetRS conf | Jurkat tox | TbMetRS FP orth
O=C(NCc1nc2ccccc2[nH]1)C1=C[C@H](C2CCCCC2)C[C@H](OCCCCO)O1 | -2 | 1 | -2 | -1 | -14 | 59* | 75* | 7 | 53*
CCN(CC)C(=O)C1=C(C)N(Cc2ccc(F)cc2)C(=O)C(CC(=O)NCC2CCCCC2)C1 (stereo unspecified) | · | · | · | · | · | -1 | · | · | ·
O=C(NCc1ccc2c(c1)OCO2)C1CC(=O)N(c2ccc(Cl)cc2)C1 (stereo unspecified) | -2 | -2 | -3 | -1 | -10 | 8.9* | 16* | 2 | 8
CN1OC[C@@H]2CN(C(=S)NCCc3ccccc3)[C@H](c3ccc(-n4ccnc4)cc3)C[C@@H]21 | · | · | · | · | · | 0 | · | · | ·
COC(=O)c1nnn(CC(=O)NC(=O)Nc2ccccc2)c1C(=O)OC | -4 | -4 | 2 | 0 | 9 | 6.2* | 15* | -7 | 3
CNc1ncnc2c1ncn2[C@H]1CN(Cc2ccc3c(c2)OCO3)C[C@@H](CO)O1 | · | · | · | · | · | 0 | · | · | ·
O=S(=O)(c1ccc(NC(=S)NC23CC4CC(CC(C4)C2)C3)cc1)N1CCCCC1 | · | · | · | · | · | 0 | · | · | ·
CC(C)c1ccc(NC(=O)C2Cc3c(-c4ccccc4Oc4ccccc4)ccnc3O2)cc1 (stereo unspecified) | · | · | · | · | · | 0 | · | · | ·
CCCn1c(O)c(/C=C2\C=NN=C2c2ccccc2)sc1=S | · | 5 | -2 | -1 | -19 | 0 | · | · | ·
Cc1cc(Br)ccc1NC(=O)c1ccc(-n2cncn2)c([N+](=O)[O-])c1 | -2 | 1 | -1 | -2 | -9 | 32* | 79* | 2 | 52*
O=C(/C(=C/c1ccc(Cl)cc1)c1nc2ccccc2[nH]1)c1ccccc1 | 0 | -5 | 2 | -1 | -11 | 6.6* | 3 | 98* | 4
Cc1scc(C(=O)N2CCN(S(C)(=O)=O)CC2)c1-c1ccccc1 | · | -1 | -1 | -4 | -5 | 24* | 4 | 2 | -3
CCOC(=O)C1=CCC(c2cc3ccccc3[nH]2)NC1 (stereo unspecified) | · | · | · | · | · | 2 | · | · | ·
O=C(NC1CCCCC1)c1cccc(NC(=O)c2ccccc2Cl)c1 | · | · | · | · | · | 0 | · | · | ·
Cc1cccc(NC(=O)CCC(=O)N/N=C/c2ccc(O)cc2O)c1 | -6 | 5 | 0 | · | -12 | 54* | 81* | 0 | 46*
COc1ccc(CCNC(=O)CSc2nnc3c(n2)[nH]c2ccc(F)cc23)cc1OC | -5 | -2 | -3 | -1 | -15 | 0 | · | · | ·
S=C(Nc1ccccc1)Nc1nc2ccccc2n1CCOc1ccc(Br)cc1 | -2 | -9 | 0 | -2 | -13 | 3 | · | · | ·
O=C(CNS(=O)(=O)c1ccccc1)OCC(=O)c1cccc([N+](=O)[O-])c1 | 3 | 13 | 1 | 0 | -10 | 0 | · | · | ·
C[C@H](O)[C@@H]1C(=O)N2CCc3c([nH]c4ccccc34)[C@@H]2C[C@@H]1N(C)C(=O)c1cc(Cl)cc(Cl)c1 | · | · | · | · | · | 13* | 46* | 0 | 20*
COc1ccc(NC(=O)CC2C(=O)N(C)C(=S)N2CCc2ccccc2)cc1 (stereo unspecified) | -3 | 8 | 0 | -2 | -4 | 50* | 49* | 5 | 25*
COc1ccc(NC(=O)CN(C)C(=O)CCSc2ccc(F)cc2)cc1 | -1 | -10 | 0 | -2 | -6 | 8.7* | 33* | -1 | 6
CCCc1cc(=O)oc2c3c(cc(OCC(=O)N4CCC[C@H]4C(=O)O)c12)OC(C)(C)CC3 | 43* | -2 | 0 | 0 | 0 | 1 | · | · | ·
Cc1ccc(-n2c(C)nc3ccsc3c2=O)cc1 | · | · | 0 | -1 | 3 | 1 | · | · | ·
COc1ccccc1C(=O)N/C(=C\c1ccc2c(c1)OCO2)C(=O)NCCc1nc2ccccc2[nH]1 | -2 | 6 | -1 | -1 | -1 | 8.8* | 16* | 10 | 5
CCc1ccc(C(=O)CSc2nnc(C3CC3)n2C2CC2)cc1 | -7 | 1 | -1 | -1 | -9 | 0 | · | · | ·
SMILES | CAL PDZ FP-1 | Dyrk1A ADPGlo | CDK5 inh | CAL PDZ FP-2 | PvdQ acylase | TbMetRS inhib | Tb MetRS conf | Jurkat tox | TbMetRS FP orth
C[C@H](O)[C@@H]1C(=O)N2CCc3c([nH]c4ccccc34)[C@@H]2C[C@@H]1N(C)Cc1ccc2c(c1)OCO2 | · | · | · | · | · | 89* | 102* | 0 | 83*
Cc1ccc(C2CC2C(=O)NNC(=S)Nc2cccc(C)c2)cc1 (stereo unspecified) | -4 | 0 | 0 | -2 | -14 | 0 | · | · | ·
CC1OC(OC2C(Oc3c(-c4ccc(O)cc4)oc4cc(O)cc(O)c4c3=O)OC(COC3O[C@@H](C)[C@H](O)[C@@H](O)C3O)C(O)C2O)C(O)C(O)C1O (stereo partly specified) | -4 | -2 | -3 | -1 | -7 | 0 | · | · | ·
COc1ccc(NC(=O)C[C@H]2C(=O)N(c3ccc(Br)cc3)C[C@@H]2CSC)cc1 | · | · | · | · | · | -1 | · | · | ·
O=C(NCc1ccco1)/C(=C/c1ccc(C(F)(F)F)cc1)c1nc2ccccc2[nH]1 | 0 | -1 | -3 | -3 | -11 | 7.7* | 5 | 30* | -3
Cc1ccc(Cc2nc3ccccc3[nH]2)cc1 | -4 | 5 | 0 | -2 | -10 | 3 | · | · | ·
Cc1ccc(NC(=O)CN(C)C(=O)c2ccc(Cl)c([N+](=O)[O-])c2)cc1 | 8 | -4 | 0 | -2 | 3 | 36* | 58* | 1 | 37*
O=C(NCc1cc(Cl)cc(Cl)c1)c1csc([C@@H]2C[C@H](O)[C@@H](CO)O2)n1 | · | · | · | · | · | 22* | 60* | -2 | 35*

From PubChem BioAssay
